Data taken from article PMC6448791 (Journal of natural products, 2017).
Several values for one entry are separate records, joined by “and”; a condition that tells them apart may be missing. Equal entries are not always repeated. Where two headings read alike, the source gives them in different places.

Legend:
[1] = test system: SMMC-771 (hepatocellular carcinoma); experiment: MTT cytotoxicity assay, SMMC-7721; assay type: cell-based, human
Procedure, shortened: (§1)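 Cells kept in RPMI-1640 with 10% FBS, penicillin and streptomycin at 37 °C under 5% CO2. Seeded at 5 × 10^4 cells/mL and pre-incubated 24 h. Exposed to test compound at preset concentrations for 48 h. MTT (0.5 mg/mL) added for 4 h, formazan dissolved in DMSO, A490 read. Inhibition % = (ODc − ODt)/ODc × 100. Cisplatin as positive control.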

rabbit erythrocytes = experiment: Hemolytic assay; assay type: cell-based; settings: for HD50 (concentration inducing 50% of erythrocyte hemolysis): 37 °C, 60 min, PBS pH 7.4; for fold lower hemolytic toxicity than 1: HD50 relative to compound 1, rabbit erythrocytes
[2] = test system: BGC-823 (gastric carcinoma); experiment: MTT cytotoxicity assay, BGC-823; assay type: cell-based, human
Procedure, shortened: as §1

[3] = test system: PARP, pro-caspase-3, pro-caspase-9, pro-caspase-8; experiment: Western blot of apoptosis-related proteins; assay type: cell-based
Procedure, shortened: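 A549 cells treated with test compound for 24 h beside untreated control. Lysed in 100 mM Tris-Cl pH 6.8, 4% SDS, 20% glycerol, 200 mM β-mercaptoethanol, 1 mM PMSF plus aprotinin, then spun 12000g for 15 min at 4 °C. Protein measured by BCA, run on 10–15% SDS-PAGE and moved to PVDF. Primary antibodies overnight at 4 °C, HRP secondary, ECL detection; lamin A probed.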

[4] = test system: all five tested human cancer cell lines; experiment: SRB cytotoxicity, all five tested human cancer cell lines; assay type: cell-based; settings: read-out: IC50 against all five tested human cancer cell lines
Procedure, shortened: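 ATCC-sourced lines grown in RPMI-1640 with 10% FBS at 37 °C, 5% CO2. Seeded at 3–5 × 10^3 cells/well in medium already containing graded test compound, then 72 h exposure. Fixed with cold 50% TCA for 30 min, stained with 0.04% SRB for 30 min, bound dye taken up in 10 mM Tris base, A515 read.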

[5] = test system: A549 human lung cancer cell line; experiment: SRB cytotoxicity assay, A549; assay type: cell-based
erythrocytes = settings: cited from earlier work
[6] = Homo sapiens, SMMC-7721, read-out: IC50 SMMC-771
[7] = Homo sapiens, BGC-823, read-out: IC50 BGC-823
[8] = 24 h treatment, compared to controls
[9] = as the concentration of 14 increased

Row | Molecule | IC50 [1, 6] [µM] | HD50 (concentration inducing 50% of erythrocyte hemolysis) (rabbit erythrocytes; rabbit erythrocytes) | IC50 [2, 7] [µM] | other results
1 | C[C@@H]1O[C@@H](O[C@H]2[C@H](O[C@H]3CC[C@@]4(C)[C@@H](CC[C@]5(C)[C@@H]4C(=O)C=C4[C@@H]6CC(C)(C)CC[C@]6(C(=O)O)CC[C@]45C)[C@]3(C)CO)OC[C@H](O[C@@H]3O[C@H](CO)[C@@H](O)[C@H](O)[C@H]3O)[C@@H]2O)[C@H](O)[C@H](O)[C@H]1O [compound 4, 3β,23-Dihydroxy-11-oxo-olean-12-en-28-oic acid-3-O-α-L-rhamnopyranosyl-(1→2)-[β-D-gluco-pyranosyl-(1→4)]-α-L-arabinopyranoside] | > 10 | 239 µM and 239 ± 22.2 µM | > 10 | 
2 | C[C@@H]1O[C@@H](O[C@H]2[C@H](O[C@H]3CC[C@@]4(C)[C@@H](CC[C@]5(C)[C@@H]4C(=O)C=C4[C@@H]6CC(C)(C)CC[C@]6(C(=O)NCC(=O)O)CC[C@]45C)[C@]3(C)CO)OC[C@H](O[C@@H]3O[C@H](CO)[C@@H](O)[C@H](O)[C@H]3O)[C@@H]2O)[C@H](O)[C@H](O)[C@H]1O [compound 7, 3β,23-Dihydroxy-11-oxo-olean-12-en-28-(glycine)oic acid-3-O-α-L-rhamnopyranosyl-(1→2)-[β-D-glucopyranosyl-(1→4)]-α-L-arabinopyranoside] | > 10 | 290−308 μM and 290 ± 27.0 μM | > 10 | 
3 | C[C@@H]1O[C@@H](O[C@H]2[C@H](O[C@H]3CC[C@@]4(C)[C@@H](CC[C@]5(C)[C@@H]4CC(=O)[C@@H]4[C@@H]6CC(C)(C)CC[C@]6(C(=O)O)CC[C@]45C)[C@]3(C)CO)OC[C@H](O[C@@H]3O[C@H](CO)[C@@H](O)[C@H](O)[C@H]3O)[C@@H]2O)[C@H](O)[C@H](O)[C@H]1O [compound 9, 3β,23-Dihydroxy-12-oxo-olean-28-oic acid-3-O-a-L-rhamnopyranosyl-(1→2)-[β-D-glucopyranosyl-(1→4)]-a-L-arabinopyranoside] | > 10 | 73.1 µM and 73.1 ± 9.0 µM | > 10 | fold lower hemolytic toxicity than 1 (rabbit erythrocytes): at least 10 fold
4 | C[C@@H]1O[C@@H](O[C@H]2[C@H](O[C@H]3CC[C@@]4(C)[C@@H](CC[C@]5(C)[C@@H]4CC(=O)[C@]46OC(=O)[C@@]7(CCC(C)(C)C[C@H]74)CC[C@@]56C)[C@]3(C)CO)OC[C@H](O[C@@H]3O[C@H](CO)[C@@H](O)[C@H](O)[C@H]3O)[C@@H]2O)[C@H](O)[C@H](O)[C@H]1O [compound 10, 3β,23-Dihydroxy-12-oxo-olean-28-oic acid-28,13β-lactone-3-O-α-L-rhamnopyranosyl-(1→2)-[β-D-glucopyranosyl-(1→4)]-α-L-arabinopyranoside] | > 10 | 290 μM and 290−308 μM and 290 ± 25.5 μM | > 10 | fold lower hemolytic toxicity than 1 (rabbit erythrocytes): ~50 fold
5 | C[C@@H]1O[C@@H](O[C@H]2[C@H](O[C@H]3CC[C@@]4(C)[C@@H](CC[C@]5(C)[C@@H]4C[C@H](O)[C@]46OC(=O)[C@@]7(CCC(C)(C)C[C@H]74)CC[C@]65C)[C@]3(C)CO)OC[C@H](O[C@@H]3O[C@H](CO)[C@@H](O)[C@H](O)[C@H]3O)[C@@H]2O)[C@H](O)[C@H](O)[C@H]1O [compound 11, 33β,12α,23-Trihydroxyolean-28-oic acid 28,13β-lactone-3-O-α-3L3-rhamnopyranosyl-(1→32)-[β-3D3-glucopyranosyl-(1→34)]-α-3L3-arabinopyranoside] | > 10 | 308 μM and 290−308 μM and 308 ± 24.2 μM | > 10 | fold lower hemolytic toxicity than 1 (rabbit erythrocytes): ~50 fold
6 | CC(=O)OC[C@@]1(C)[C@@H]2CC[C@]3(C)[C@H](CC=C4[C@@H]5CC(C)(C)CC[C@]5(C(=O)O)CC[C@]43C)[C@@]2(C)CC[C@@H]1OC(C)=O [compound 12, 3β,23-Diacetoxyolean-12-en-28-oic acid] |  | >500 µM |  | 
7 | CCOC(=O)CNC(=O)[C@]12CCC(C)(C)C[C@H]1C1=CC[C@@H]3[C@@]4(C)CC[C@H](OC(C)=O)[C@@](C)(COC(C)=O)[C@@H]4CC[C@@]3(C)[C@]1(C)CC2 [compound 13, 3β,23-Diacetoxyolean-12-en-N-[glycineethyl ester]-28-formamide] |  | >500 µM |  | 
8 | CCOC(=O)CCCNC(=O)[C@]12CCC(C)(C)C[C@H]1C1=CC[C@@H]3[C@@]4(C)CC[C@H](OC(C)=O)[C@@](C)(COC(C)=O)[C@@H]4CC[C@@]3(C)[C@]1(C)CC2 [compound 14, 3β,23-Diacetoxyolean-12-en-N-[4-aminobutanoic acid ethyl ester]-28-formamide] |  | >500 µM |  | expression of pro-caspase-3 [3, 8]: decreased; expression of pro-caspase-8 [3, 8]: decreased; expression of pro-caspase-9 [3, 8]: decreased; expression of PARP [3, 9]: decreased; expression of cleaved PARP [3, 9]: increased; IC50 [4]: 2.8 to 8.6 µM
9 | CCOC(=O)CCCCCNC(=O)[C@]12CCC(C)(C)C[C@H]1C1=CC[C@@H]3[C@@]4(C)CC[C@H](OC(C)=O)[C@@](C)(COC(C)=O)[C@@H]4CC[C@@]3(C)[C@]1(C)CC2 [compound 15, 3β,23-Diacetoxyolean-12-en-N-[6-aminocaproic acid ethyl ester]-28-formamide] |  | >500 µM |  | 
10 | CC1(C)CC[C@]2(C(=O)NCC(=O)O)CC[C@]3(C)C(=CC[C@@H]4[C@@]5(C)CC[C@H](O)[C@@](C)(CO)[C@@H]5CC[C@]43C)[C@@H]2C1 [compound 16, 3β,23-Dihydroxyolean-12-en-28-(glycine)oic acid amide] |  | >500 µM |  | 
11 | CC1(C)CC[C@]2(C(=O)NCCCC(=O)O)CC[C@]3(C)C(=CC[C@@H]4[C@@]5(C)CC[C@H](O)[C@@](C)(CO)[C@@H]5CC[C@]43C)[C@@H]2C1 [compound 17, 3β,23-Dihydroxyolean-12-en-28-(4-aminobutanoic acid)oic acid amide] |  | >500 µM |  | 
12 | CC1(C)CC[C@]2(C(=O)NCCCCCC(=O)O)CC[C@]3(C)C(=CC[C@@H]4[C@@]5(C)CC[C@H](O)[C@@](C)(CO)[C@@H]5CC[C@]43C)[C@@H]2C1 [compound 18, 3β,23-Dihydroxyolean-12-en-28-(6-aminocaproic acid)oic acid amide] |  | >500 µM |  | 
13 | CC1(C)CC[C@]2(C(=O)O)CC[C@]3(C)C(=CC[C@@H]4[C@@]5(C)CC[C@H](O)[C@@](C)(CO)[C@@H]5CC[C@]43C)[C@@H]2C1 [hederagenin, reference compound] |  | >200 µM |  | cytotoxicity toward A549 cancer cells (in words) [5]: inactive; hemolytic toxicity (in words) (rabbit erythrocytes; rabbit erythrocytes): low hemolytic toxicity
14 | hederagenin 3-O-α-L-rhamnopyr-anosyl-(1→2)-[β-D-glucopyranosyl-(1→4)]-α-L-arabinopyrano-side [compound 1] |  | 6.3 µM and 6.3 ± 0.58 µM |  | IC50 ([1]; read-out: IC50 SMMC-771, MTT assay): 4.4 µM; HD50 (hemolytic toxicity) (erythrocytes): 6.3 µM; IC50 ([2]; read-out: IC50 BGC-823, MTT assay): 7.2 µM
